Compound activity as filed in PubChem.
An excerpt weighted towards active compounds, which were near 4.5% of everything screened.
TAAR1 agonist – agonists of human TAAR1. AID 624467. Q96RJ0. hit rate 0.99% among 360,000. activation, % at 3 µM. CHO RD-HGA16 TAAR1, Fluo-8 calcium fluorescence; vehicle wells 0%, saturating PEA agonist 100%;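 active = activation above the mean activation of all test compounds in the run plus 3 SD, cut at about 38% in these data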
Target sequence (Q96RJ0 whole entry, looked up): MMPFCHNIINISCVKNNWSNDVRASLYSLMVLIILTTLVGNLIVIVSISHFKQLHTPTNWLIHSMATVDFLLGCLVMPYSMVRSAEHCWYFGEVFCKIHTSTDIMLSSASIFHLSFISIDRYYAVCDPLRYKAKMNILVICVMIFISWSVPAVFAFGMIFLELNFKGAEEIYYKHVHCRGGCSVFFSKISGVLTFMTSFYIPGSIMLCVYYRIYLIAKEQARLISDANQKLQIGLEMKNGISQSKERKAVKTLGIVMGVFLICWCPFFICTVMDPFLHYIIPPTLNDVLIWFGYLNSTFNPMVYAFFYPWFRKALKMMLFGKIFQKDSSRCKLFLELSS
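Signal – calcium-sensitive Fluo-8 signal, excitation 470-495, emission 515-575 nm · System – RD-HGA16 (CHO) cells co-expressing Gα16 and hTAAR1 · Incubation – 17-24 h seeding, 75 min 37 °C dye, 30 min RT · Compound dosing – 3 µM single concentration · Repeats – no replicates (n 1)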
OX1R antag-1 – OX1R (human) antagonism; inhibition, % at 6.6 µM; OX1R-expressing cells, FRET antagonist read-out; hit rate 1.8% among 330,000; in the data active = inhibition mostly above about 38%, no sharp cut-off; inactive = mostly below about 40%;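 note: 0% = agonist challenge alone and 100% = reference antagonist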
TAAR1 antag – antagonists of human TAAR1 | CHO RD-HGA16 TAAR1, Fluo-8 calcium fluorescence, antagonist | inhibition, % at 3 µM | hit rate 1.5% among 360,000;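 active = inhibition above a per-plate cutoff, the mean inhibition of test compounds on that plate plus 3 SD, cut at about 49% in these data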;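 note: 0% = DMSO plus EC80 beta-PEA response and 100% = DMSO alone without agonist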
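System: CHO RD-HGA16 cells bearing hTAAR1. Reagent: EC80 β-phenethylamine stimulus. Schedule: seeding 17-24 h prior, 75-min 37 °C, 30-min RT dye loading. Signal: Fluo-8 intracellular calcium dye fluorescence, real-time kinetic reads. Read-out: % inhibition from peak post-agonist over basal fluorescence ratio. Benchmarks: vehicle wells and EC80 agonist wells. Replicates: n of 1.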
OX1R antag-2 – human HCRTR1 antagonism; O43613; CHO/OX1R cells, Fluo-8 calcium fluorescence, orexin A; inhibition, % at 5 µM; hit rate 0.43% among 330,000;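 active = inhibition above its plate's threshold, mean inhibition of all tested compounds on the plate plus 3 SD, cut at about 37% in these data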;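 note: 0% = orexin A challenge wells and 100% = SB-334867-A antagonist wells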
CHO parental Ca – counter-screen: ATP calcium response change in parental CHO cells; parental CHO-K1, ATP-induced calcium, Fluo-8 fluorescence; inhibition, % at 5.6 µM; hit rate 0.63% among 330,000;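 active = inhibition above that plate's mean sample inhibition plus 3 SD, cut at about 26% in these data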;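 note: 0% = ATP-challenged DMSO wells and 100% = DMSO wells without ATP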
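Test system: untransfected parental CHO cell line; also added: ATP stimulus; dosing: 5.6 µM, single dose; signal: calcium-sensitive Fluo-8 fluorescence; measure: percent inhibition of ATP-evoked calcium rise, normalized to controls; benchmarks: low control ATP plus DMSO, high control DMSO only; replication: one well per compound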
GPR7 antag – antagonists of human GPR7 (neuropeptides B/W receptor 1); P48145; hit rate 1.1% among 290,000; inhibition, % at 4.4 µM; AID 1861; GPR7-expressing cells, fluorescence antagonist assay; in the data active = inhibition above about 16%, passing the limit was not always enough;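 note: cells stimulated with the agonist NPW; 0% = agonist with vehicle and 100% = vehicle without agonist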
Target sequence (P48145 whole entry, looked up): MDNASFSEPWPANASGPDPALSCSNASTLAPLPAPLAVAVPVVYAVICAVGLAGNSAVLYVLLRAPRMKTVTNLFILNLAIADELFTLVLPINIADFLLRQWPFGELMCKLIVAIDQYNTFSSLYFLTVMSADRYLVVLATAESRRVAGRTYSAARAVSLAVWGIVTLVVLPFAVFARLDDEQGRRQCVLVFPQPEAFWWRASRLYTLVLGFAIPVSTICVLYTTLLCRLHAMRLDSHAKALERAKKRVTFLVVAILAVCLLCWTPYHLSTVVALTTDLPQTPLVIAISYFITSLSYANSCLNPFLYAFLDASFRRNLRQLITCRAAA
* marks the source's active call; other numbers are inactive results; x = not tested or not shown.

SMILES	TAAR1 agonist	OX1R antag-1	TAAR1 antag	OX1R antag-2	CHO parental Ca	GPR7 antag
COc1ccc(NC(=O)c2sc(-c3ccccc3)nc2C)c(OC)c1	0	43*	-4	-3	-38	-20
O=[N+]([O-])c1ccc(N=NN(CCO)CCO)cc1	3	47*	4	1	-1	-7
Clc1ccccc1OCCNc1nc(NCC2CC2)nc2ccsc12	9	x	49*	x	x	x
COc1ccc(CN2CCCC(N3CCN(c4cccc(Cl)c4)CC3)C2)cc1OC (stereo not drawn)	2	x	-39	x	x	15
CC1CCC(NC(=O)C2c3ccccc3C(=O)N2Cc2cccs2)CC1 (stereo not drawn)	-3	3	1	-17	-12	11
O=C(CNC(=O)c1ccccc1F)N/N=C/c1ccc2c(c1)OCO2	1	21	-12	-13	8	-6
O=C(OCC(=O)c1ccccc1Cl)C1=NN(c2ccccc2)C(=O)CC1	2	5	-11	-26	-6	x
O=C(CCCCCn1nnc2ccccc2c1=O)Nc1ccccc1Cl	3	11	-15	-21	-10	-3
COc1ccc(-c2cc(-c3nc4ccccn4c3NCc3ccccc3)ccc2OC)cc1	20	89*	88*	96*	100*	x
COC(=O)C1=C(C)N(Cc2ccccc2C(F)(F)F)C(=NCc2ccc(OC)cc2)NC1c1ccc(F)cc1 (stereo not drawn)	17	x	-12	x	x	x
COC(=O)C1=C(C)N(Cc2ccccc2C(F)(F)F)C(=NCc2ccc(OC)cc2)NC1c1ccc(C(F)(F)F)cc1 (stereo not drawn)	9	x	2	x	x	x
Cc1cc(-c2n[nH]c(=S)n2Cc2ccccc2)cs1	1	0	0	-23	-16	22*
O=C(CN1C(=O)NC2(CCCCCC2)C1=O)Nc1ccc2c(c1)CCC2	15	12	-8	-24	-21	70*
COc1ccc(C(=O)O/N=C(\N)c2ccccc2)c(OC)c1	5	16	12	-33	-10	-8
CCn1c(O)c(C=Nc2ccccc2)sc1=S	9	59*	17	-21	-14	-1
C=CCOC(=O)C1=C[C@H](c2coc3ccccc3c2=O)C[C@H](OCCCCO)O1	-1	10	11	-31	-19	x
Cc1ccc(NS(=O)(=O)c2ccc(NC(=O)c3ccccc3C(=O)O)cc2)c(C)c1	3	18	-24	-4	-6	x
CC(=O)Nc1ccc(Nc2cc(C)nc3c(-c4ccccc4)cnn23)cc1	41*	16	49*	-15	-4	-3
CCOC(=O)C1=CCN(S(=O)(=O)c2ccc(Cl)cc2)C1c1cccc(F)c1 (stereo not drawn)	3	x	21	x	x	x
Cc1ccnc(OC(C(=O)O)C(OCc2ccccc2)(c2ccc(F)cc2)c2ccc(F)cc2)n1 (stereo not drawn)	1	11	-27	-26	-21	-12
O=[N+]([O-])c1ccc(C2=NN(c3ccccc3)C(c3ccco3)C2)cc1 (stereo not drawn)	89*	x	61*	x	x	24*
Cc1ccc(C(=O)NCCNC(=O)c2ccccn2)cc1	2	17	-7	3	4	-7
COC(=O)C1=C(C)N(Cc2ccccc2)C(=NCCc2c[nH]c3ccccc23)N[C@H]1c1cccc(C(F)(F)F)c1	x	4	x	67*	38	x
CC1(C)CC(=O)C=C(c2n[nH]nc2-c2ccc(F)c(F)c2)C1	-1	x	-10	x	x	x
CCc1cc2c(nc1CC)CCCN2S(=O)(=O)c1ccccc1	1	x	-18	x	x	x
SMILES	TAAR1 agonist	OX1R antag-1	TAAR1 antag	OX1R antag-2	CHO parental Ca	GPR7 antag
CCN(CC)c1ccc(/C=N/NC(=O)c2cccc(S(=O)(=O)N3CCOCC3)c2)c(O)c1	1	66*	1	-7	-11	-5
COC(=O)[C@@]12C[C@@H](CC(=O)NCc3cccc(C(F)(F)F)c3)C(=O)N(CCc3ccc(OC)c(OC)c3)C1=CCC(C)(C)C2	8	x	58*	x	x	x
COCCOC(=O)c1c(C)n(C)c2ccc(OC(=O)c3c(OC)cccc3OC)cc12	18	29	49*	-18	-4	-7
CCOC(=O)C1CCCN(CC(O)COc2ccc(OC)cc2C(C)(C)C)C1 (stereo not drawn)	39*	6	48	-43	-16	-1
COc1ccc(C(=O)N/N=C\C(C)=C\c2ccccc2)cc1OC	17	30	11	-9	2	x
O=C(NCCc1ccccc1F)c1cccc2cccnc12	66*	24	17	-43	-24	3
O=C(NCc1ccccc1Cl)NCc1ccccc1Cl	0	0	-36	-18	7	-6
CN(Cc1cnc2nc(N)nc(N)c2n1)c1ccc(C(=O)NC(CCC(=O)O)C(=O)O)cc1 (stereo not drawn)	10	x	-22	x	x	x
NS(=O)(=O)c1ccc(CNC(=O)c2ccc3c(=O)n4c(nc3c2)CCC4)cc1	4	7	-20	1	6	x
CCC(=O)c1ccc(OCC(=O)OCC(=O)N(CCC#N)c2ccc3c(c2)OCCO3)cc1	8	2	22	26	44*	x
CC(Sc1nnc(-c2cccnc2)n1N)C(=O)Nc1ccc2c(c1)OCCO2 (stereo not drawn)	1	x	-6	x	x	x
c1ccc(-c2nnc(N3CCN(c4ccccn4)CC3)c3ccccc23)cc1	4	14	50*	-30	-20	-9
COC(=O)N1C[C@H](OC)[C@H]2C[C@@H]1c1ccccc1O2	2	x	-8	x	x	x
CCCCCCCCC(=O)NC(NC(=S)N1CCOCC1)C(Cl)(Cl)Cl (stereo not drawn)	17	11	6	20	-12	19*
Cc1ccc(C(C)C)cc1NC(=O)Nc1ccc([N+](=O)[O-])cc1	2	36	34	22	55*	32
Cc1cc(C)cc(C(=O)Nc2c3c(nn2C(C)(C)C)CS(=O)(=O)C3)c1	0	8	-12	-17	-16	9
CCOC(=O)c1c(C)[nH]c(C)c1S(=O)(=O)NCCc1ccco1	2	7	-14	8	9	-2
CC(NC(=O)/C(C#N)=C/c1ccc(OCC(=O)O)cc1)c1ccccc1 (stereo not drawn)	1	1	3	-12	-8	18
Cc1nc(SCc2nc3ccc(F)cc3[nH]2)c2oc3ccccc3c2n1	13	33	38	-29	-29	x
